Data on 22 compounds can be found in ChEMBL document CHEMBL1137227, “Identification of a selective inverse agonist for the orphan nuclear receptor estrogen-related receptor alpha” (J Med Chem, 2004).

Values joined by “and” are separate entries in the source; they are usually repeats but may differ in a detail not shown here. Identical values can stand only once.

Assay [1] has as its target T1, Steroid hormone receptor ERR1 (Homo sapiens) (UniProt P11474).
T1 sequence (whole entry): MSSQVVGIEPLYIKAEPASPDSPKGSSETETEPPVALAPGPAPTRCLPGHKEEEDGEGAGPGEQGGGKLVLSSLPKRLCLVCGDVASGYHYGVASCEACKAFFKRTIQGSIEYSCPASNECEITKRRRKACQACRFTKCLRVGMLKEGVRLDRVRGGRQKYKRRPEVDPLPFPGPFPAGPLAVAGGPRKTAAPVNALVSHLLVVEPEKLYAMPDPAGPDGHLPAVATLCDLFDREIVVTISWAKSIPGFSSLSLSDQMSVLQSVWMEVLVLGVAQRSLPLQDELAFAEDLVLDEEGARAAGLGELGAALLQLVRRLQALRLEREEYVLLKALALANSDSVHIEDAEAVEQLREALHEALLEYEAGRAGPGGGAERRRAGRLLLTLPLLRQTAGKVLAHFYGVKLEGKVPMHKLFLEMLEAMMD
As to the kind of experiment: Percent inhibition of estrogen-related receptor alpha Gal4 activity at 10 uM. In a few lines:
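Gal4-ERRα cell-based cotransfection assay with compound tested at a single concentration of 10 μM. Activity expressed as percent inhibition of ERRα-driven Gal4 signal.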

In assay [2] the target is T2, Steroid hormone receptor ERR1 (Homo sapiens, UniProt P11474).
T2 sequence (P11474 whole entry): T1 sequence (whole entry)
Description: (§1) Inhibition of estrogen-related receptor alpha Gal4 activity.

The target of assay [3] is T2, Steroid hormone receptor ERR1. As to the kind of experiment: Inhibition of estrogen-related receptor alpha Gal4 activity; not active. In a few lines:
(§2)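 Cell-based cotransfection assay in Gal4-ERRα format. IC50 fitted by nonlinear regression to 10-dose titration curves and averaged over at least two experiments. Standard error of the mean typically under 30% per experiment. NA means not active under assay conditions.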

Assay [4] has the same target. The description is as §1. In a few lines: as §2
The source holds these as a separate data set.

For assay [5] the target is unchanged. As to the kind of experiment: Inhibition of estrogen-related receptor alpha in FP assay.

The inhibition is the change of the read-out against control, counted positive when it falls. The term IC50 denotes the midpoint of a concentration-inhibition curve. Low readings indicate greater potency, high ones weaker potency. `CCc1nnc(NC(=O)/C(C#N)=C/c2ccc(OCc3cccc4ccccc34)c(OC)c2)s1`: in assay [1], the inhibition was found to be 90%. The compound also gave an IC50 in assay [2] of 1800 nM.

For `COc1cc(/C=C(\C#N)C(=O)Nc2nnc(C(C)(C)C)s2)ccc1OCc1ccc(C(F)(F)F)cc1C(F)(F)F`, the inhibition in assay [1] stood at 43%. Moreover, the concentration for half-maximal inhibition (IC50) in assay [2] is greater than 10000 nM.

As for `CCc1nnc(NC(=O)/C(C#N)=C/c2ccc(OCc3cc(F)ccc3C(F)(F)F)c(OC)c2)s1`, in assay [2], the IC50 is 800 nM and 1700 nM.

As for `COc1cc(/C=C(\C#N)C(=O)Nc2nnc(SC)s2)ccc1OCCOc1c(C)cccc1C`, in assay [1], the inhibition amounted to 92%. This compound yielded an IC50 in assay [2] of 2600 nM.

Consider `CCc1nnc(NC(=O)/C(C#N)=C/c2ccc(OCc3c(F)cccc3C(F)(F)F)c(OC)c2)s1`, for which, in assay [3], the IC50 entry is “Not Active”.

Take `CCc1nnc(NC(=O)/C(C#N)=C/c2ccc(OCc3ccccc3Br)c(OC)c2)s1`: the inhibition in assay [1] came out at 57%. The compound also yielded a concentration for half-maximal inhibition (IC50) in assay [2] of 2200 nM.

For `COc1cc(/C=C(\C#N)C(=O)Nc2nncs2)ccc1OCCOc1c(C)cccc1C`, in assay [1], the inhibition is 103%. Besides, the 50% inhibitory concentration (IC50) in assay [2] turned out to be 1400 nM.

Regarding `CCc1nnc(NC(=O)/C(C#N)=C/c2ccc(OCc3ccc(C(F)(F)F)cc3C(F)(F)F)c(OC)c2)s1`, the inhibition in assay [1] was 106% and 104% and 99%. Also, in assay [2], the IC50 was 400 nM and 610 nM and 540 nM.

As for `COc1cc(/C=C(\C#N)C(=O)Nc2nncs2)ccc1OCc1ccc(C(F)(F)F)cc1C(F)(F)F`, the inhibition in assay [1] amounted to 99%. The compound also came in with an IC50 in assay [2] of 750 nM.

As to `CCc1nnc(NC(=O)/C(C#N)=C/c2ccc(OCc3cc(C(F)(F)F)ccc3C(F)(F)F)c(OC)c2)s1`, the half-maximal inhibitory concentration (IC50) result in assay [3] is “Not Active”.

`CCc1nnc(NC(=O)/C(C#N)=C/c2ccc(OCc3ccccc3OC(F)(F)F)c(OC)c2)s1`: the inhibition in assay [1] amounted to 101%. Moreover, in assay [2], half-maximal inhibition (IC50) was put at 1800 nM.

Take `COc1cc(/C=C(\C#N)C(=O)Nc2nnc(-c3ccccc3)s2)ccc1OCc1ccc(C(F)(F)F)cc1C(F)(F)F`: the inhibition in assay [1] came to 105%. For the same compound, it took 500 nM to reach half-maximal inhibition in assay [2] (IC50).

Consider `COc1cc(/C=C(\C#N)C(=O)Nc2nccs2)ccc1OCCOc1c(C)cccc1C`, for which, in assay [3], the IC50 entry is reported as “Not Active”.

`CCC1=NN2C/C(=C/c3ccc(OCCOc4c(C)cccc4C)c(OC)c3)C(=O)N=C2S1`: the IC50 came out at 2300 nM in assay [4] and 1400 nM in assay [5].

Consider `CCc1nnc(NC(=O)/C(C#N)=C/c2ccc(OCCOc3c(C)cccc3C)c(OC)c2)o1`, for which, in assay [1], the inhibition amounted to 88%. The compound further displayed a 50% inhibitory concentration (IC50) in assay [2] of 3300 nM.

Consider `CCc1nnc(NC(=O)/C(C#N)=C/c2ccc(OCCOc3c(C)cccc3C)c(OC)c2)s1`, for which the inhibition in assay [1] was found to be 96%. In assay [2], this compound had an IC50 of 2000 nM.

For the compound `COc1cc(/C=C(\C#N)C(=O)Nc2nnc(C(C)(C)C)s2)ccc1OCCOc1c(C)cccc1C`, in assay [1], the inhibition came out at 104%. Also, in assay [2], the IC50 stood at 1700 nM.

On to `COc1cc(/C=C(\C#N)C(=O)Nc2nnc(C(F)(F)F)s2)ccc1OCc1ccc(C(F)(F)F)cc1C(F)(F)F`, for which, in assay [1], the inhibition was determined as 109%.

For the compound `COc1cc(/C=C(\C#N)C(=O)Nc2nnc(C(F)(F)F)s2)ccc1OCCOc1c(C)cccc1C`, in assay [1], the inhibition came out at 112%. The same compound displayed a half-inhibitory concentration (IC50) in assay [2] of 1500 nM.

Regarding `CCc1nnc(NC(=O)/C(C#N)=C/c2ccc(OCc3ccc(F)cc3C(F)(F)F)c(OC)c2)s1`, the inhibition in assay [1] is 109% and 90%. Besides, the IC50 in assay [2] is 920 nM and 1500 nM.

For `COc1cc(/C=C(\C#N)C(=O)Nc2nnc(-c3ccc(N(C)C)cc3)s2)ccc1OCCOc1c(C)cccc1C`, the inhibition in assay [1] stood at 74%. The compound further returned an IC50 in assay [2] of 2000 nM.

For `COc1cc(/C=C(\C#N)C(=O)Nc2nnc(SC)s2)ccc1OCc1ccc(C(F)(F)F)cc1C(F)(F)F`, the inhibition in assay [1] was found to be 105%. It took 440 nM to reach half-maximal inhibition in assay [2] (IC50).
